Where two headings read alike, the source gives them in different places. Blank lines part the entries; values can stand above or below the molecule they belong to. Starred links: 1 amine or outer side, 2 acyl side, 3 side chain; linkers in the order of their positions; H or OH if unused. Non-standard residues stand in square brackets, D forms with d. Residues, ends and D or L forms follow the SMILES beside them. No end group written: not given here. X2 = N6‑isopropyl‑N6‑phenethyl‑lysine, CC(C)N(CCCC[C@H](N[*:1])C(=O)[*:2])CCc1ccccc1; Lys(Et,iPr) = CCN(CCCC[C@H](N)C(=O)O)C(C)C; Me3 = trimethyl (on lysine, Kme3)
Legend:
[1] = target: H3K36me3 15-residue peptide (Homo sapiens) (UniProt P68431); details: cited from earlier work
[2] = target: PHF1 Tudor Y47A (Homo sapiens, UniProt O43189, Y47A); assay: ITC binding to PHF1 Tudor aromatic cage mutant Y47A
How it was run: (§1)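 ITC at 25 °C in 25 mM Tris-HCl pH 7.5, 150 mM NaCl, 2 mM β-mercaptoethanol; typically 100 µM protein, 1 mM compound (10:1). 26 injections, 180 s apart, one-site fit. Fits reach Kd ~100 µM; weaker binding is reported >100 µM. Two independent runs, mean ± SD.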

[3] = target: PHF1 Tudor W41A (Homo sapiens, UniProt O43189, W41A); assay: ITC binding to PHF1 Tudor aromatic cage mutant W41A
How it was run: as §1

[4] = target: T1, PHF1 Tudor domain (Homo sapiens, UniProt O43189); assay: ITC binding to PHF1 Tudor domain; details: wildtype PHF1 Tudor domain
[5] = target: PHF1 Tudor F65A (Homo sapiens, UniProt O43189, F65A); assay: ITC binding to PHF1 Tudor aromatic cage mutant F65A
How it was run: as §1

[6] = target: T1, PHF1 Tudor domain; details: previously reported 10-mer peptide; cited from earlier work
[7] = target: H3K36me3 peptide 31-40 (Homo sapiens) (UniProt P68431); details: cited from earlier work
[8] = target: T2, PHF1 Tudor domain (residues 25-87), N-terminal His tag (UniProt O43189-1 25-87); assay: ITC
[9] = target: T2, PHF1 Tudor domain (residues 25-87), …; assay: ITC; remark: listed apart in the source
[10] = target: PHF1 Tudor domain (residues 25-87) Y47A, N-terminal His tag (UniProt O43189-1 25-87, Y47A); assay: ITC
[11] = target: PHF19 Tudor domain (residues 49-115), N-terminal His tag; assay: ITC

T2 sequence (O43189 25-87): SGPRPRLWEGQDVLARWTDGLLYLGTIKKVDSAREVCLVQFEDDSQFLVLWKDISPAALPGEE
Sequence of PHF1 Tudor domain (residues 25-87) Y47A, N-terminal His tag (O43189 25-87 Y47A): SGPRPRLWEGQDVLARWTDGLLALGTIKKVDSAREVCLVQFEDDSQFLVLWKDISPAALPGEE
T1 sequence (O43189 25-87): as the sequence (O43189 25-87) above
Sequence of PHF1 Tudor Y47A (O43189 25-87 Y47A): as the sequence (O43189 25-87 Y47A) above
Sequence of PHF1 Tudor (O43189 26-89): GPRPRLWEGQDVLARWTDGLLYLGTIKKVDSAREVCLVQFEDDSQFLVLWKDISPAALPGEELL
Sequence of PHF1 Tudor F65A (O43189 25-87 F65A): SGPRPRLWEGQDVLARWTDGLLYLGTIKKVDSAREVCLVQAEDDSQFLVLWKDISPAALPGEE
Sequence of PHF1 (O43189 whole entry): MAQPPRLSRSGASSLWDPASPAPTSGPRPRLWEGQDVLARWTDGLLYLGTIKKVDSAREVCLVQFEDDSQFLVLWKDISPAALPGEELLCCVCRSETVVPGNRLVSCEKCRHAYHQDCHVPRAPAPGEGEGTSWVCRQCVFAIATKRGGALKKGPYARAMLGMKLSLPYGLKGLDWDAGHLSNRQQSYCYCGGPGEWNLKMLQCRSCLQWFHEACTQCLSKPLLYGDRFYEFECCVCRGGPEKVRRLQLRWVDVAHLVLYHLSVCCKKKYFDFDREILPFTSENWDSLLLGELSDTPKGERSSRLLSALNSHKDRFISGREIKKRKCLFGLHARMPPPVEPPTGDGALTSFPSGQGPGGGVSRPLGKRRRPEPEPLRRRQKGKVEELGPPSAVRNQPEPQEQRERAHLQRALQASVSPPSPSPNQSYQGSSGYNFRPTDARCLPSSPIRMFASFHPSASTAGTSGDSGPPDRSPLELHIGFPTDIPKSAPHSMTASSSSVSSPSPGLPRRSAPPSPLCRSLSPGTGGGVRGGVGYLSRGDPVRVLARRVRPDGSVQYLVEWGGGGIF
Sequence of PHF1 Tudor W41A (O43189 25-87 W41A): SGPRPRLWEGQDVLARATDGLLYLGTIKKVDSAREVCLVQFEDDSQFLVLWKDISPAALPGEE

Molecule: PHF1 (from UniProt O43189)
- Kd [1]: 4 µM

- binding to mutant (in words) [2]: failed to bind
- binding to mutant (in words) [3]: failed to bind
- fold less potent than UNC6641 [4]: about 10 fold
- binding to mutant (in words) [5]: failed to bind
Molecule: CCN(CCCC[C@H](NC(=O)[C@@H](NC(=O)CNC(=O)CN)C(C)C)C(=O)N[C@@H](CCCCN)C(=O)N1CCC[C@H]1C(=O)N[C@@H](CC(C)C)C(=O)N[C@@H](CCCNC(=N)N)C(N)=O)C(C)C [UNC7643, Amino(((S)-5-amino-4-((S)-2-((S)-1-((2S,5S,8S)-14-amino-2-(4-aminobutyl)-5-(4-(ethyl(isopropyl)amino)butyl)-8-isopropyl-4,7,10,13-tetraoxo-3,6,9,12-tetraazatetradecanoyl)pyrrolidine-2-carboxamido)-4-methylpentanamido)-5-oxopentyl)amino)methaniminium] (H-GGV[Lys(Et,iPr)]KPLR-NH2)

Molecule: H3(31—40): previously reported 10-mer H3K36me3 peptide (ATGGVK(Me3)KPHR; UniProt P68431 32-41, looked up, fragment)
- Kd [6]: 16 ± 4 µM

Molecule: PHF1 Tudor (from UniProt O43189)
- Kd [7]: 16 µM

- Kd [8]: 22.3 µM
Molecule: GGVK(Me3)KPHR-NH2 [H3K36me3 peptide H3(33-40), GGVKme3KPHR]

- Kd [9]: 17.9 µM
Molecule: GGV[N6‑ethyl‑N6‑(1-(furan-2-yl)ethyl)‑lysine]KPLR-NH2 [UNC6640]

- Kd [10]: > 100 µM
- Kd [11]: 2.1 µM
Molecule: GGV[X2]KPLR-NH2 [UNC6641]

- Kd [10]: > 100 µM
- Kd [9]: 10.1 µM
Molecule: GGV[N6‑ethyl‑N6‑isopropyl‑lysine]KPLR-NH2 [UNC7643]

- Kd [8]: 48 µM
Molecule: VGVK(Me3)KPH-NH2 [H3K36me3 peptide H3(33-39) G33V, VGVKme3KPH]

- Kd [8]: 52 µM
Molecule: GGVK(Me3)KPH-NH2 [H3K36me3 peptide H3(33-39), GGVKme3KPH]

From publication PMC8225578 (Journal of medicinal chemistry, 2021)
